Laboratory results from ChEMBL document CHEMBL5303300, “EUbOPEN Chemogenomics Library - Multiplex” (2023).
Where “and” joins values, the source holds several entries; their conditions need not be identical. Equal values may be shown once.

Columns and labels:
Type in all cases: toxicity, cell-based
[1] = system: Fibroblast; assay: Multiplex assay against human fibroblast; settings: number of replicates 2
In short: (§1)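 Cells were classed with CellPathfinder machine-learning gating, first as Hoechst high-intensity objects or normal cells, then (normal cells) as healthy, pyknosed or fragmented nuclei, and finally (pyknosed cells) as mitotic or apoptotic. Staining of live cells at seeding used Hoechst33342, BioTracker Green Microtubule Cytoskeleton Dye, MitoTracker Red and Annexin V Alexa Fluor 680, with imaging on a CQ1 microscope at 37°C and 5% CO2 after compound addition. Tubulin, mitochondrial-mass and membrane-permeability phenotypes are per cents of healthy-nucleus cells.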

[2] = system: HEK-293T; assay: Multiplex assay against HEK293T; settings: human, number of replicates 2; in short: as §1
[3] = system: U2OS; assay: Multiplex assay against U2OS; settings: human, number of replicates 2; in short: as §1
[4] = 12 h, 1 µM, compound concentration 1 uM
[5] = 12 h, 10 µM, compound concentration 10 uM
[6] = 24 h, 1 µM, compound concentration 1 uM
[7] = 24 h, 10 µM, compound concentration 10 uM
[8] = 48 h, 1 µM, compound concentration 1 uM
[9] = 48 h, 10 µM, compound concentration 10 uM

SMILES: CS(=O)(=O)c1ccc(C(=O)Nc2cc(F)c(F)c(COc3cc(F)c(Br)cc3CN3CC[C@H](O)C3)c2)c(Cl)c1.O=CO
- Population Apoptotic (%) [1, 4]: 25% and 38%
- Population Healthy Nuclei (%) [1, 4]: 55%
- Population Hoechst High Intensity Objects (%) [1, 4]: 0%
- Population Mitotic Cells (%) [1, 4]: 75% and 61%
- Population Normal (%) [1, 4]: 100%
- Total Cell Count [1, 4]: 220 and 267
- Population Apoptotic (%) [1, 5]: 80% and 55%
- Population Healthy Nuclei (%) [1, 5]: 29%
- Population Hoechst High Intensity Objects (%) [1, 5]: 0%
- Population Mitotic Cells (%) [1, 5]: 20% and 44%
- Population Normal (%) [1, 5]: 100% and 99%
- Total Cell Count [1, 5]: 162 and 357
- Population Apoptotic (%) [1, 6]: 54% and 55%
- Population Healthy Nuclei (%) [1, 6]: 64% and 54%
- Population Hoechst High Intensity Objects (%) [1, 6]: 0%
- Population Mitotic Cells (%) [1, 6]: 45% and 44%
- Population Normal (%) [1, 6]: 99%
- Total Cell Count [1, 6]: 246 and 309
- Population Apoptotic (%) [1, 7]: 94% and 79%
- Population Healthy Nuclei (%) [1, 7]: 35% and 27%
- Population Hoechst High Intensity Objects (%) [1, 7]: 0%
- Population Mitotic Cells (%) [1, 7]: 5%
- Population Normal (%) [1, 7]: 100% and 99%
- Total Cell Count [1, 7]: 154 and 339
- Population Apoptotic (%) [1, 8]: 73% and 71%
- Population Healthy Nuclei (%) [1, 8]: 61% and 60%
- Population Hoechst High Intensity Objects (%) [1, 8]: 0%
- Population Mitotic Cells (%) [1, 8]: 26%
- Population Normal (%) [1, 8]: 99%
- Total Cell Count [1, 8]: 294 and 351
- Population Apoptotic (%) [1, 9]: 93% and 91%
- Population Healthy Nuclei (%) [1, 9]: 25% and 19%
- Population Hoechst High Intensity Objects (%) [1, 9]: 0%
- Population Mitotic Cells (%) [1, 9]: 6% and 8%
- Population Normal (%) [1, 9]: 99%
- Total Cell Count [1, 9]: 147 and 311
- Population Apoptotic (%) [2, 4]: 60% and 64%
- Population Mitotic Cells (%) [2, 4]: 39% and 35%
- Population Normal (%) [2, 4]: 90%
- Total Cell Count [2, 4]: 610 and 577
- Population Apoptotic (%) [2, 5]: 90% and 72%
- Population Mitotic Cells (%) [2, 5]: 9% and 27%
- Population Normal (%) [2, 5]: 91% and 89%
- Total Cell Count [2, 5]: 406 and 397
- Population Apoptotic (%) [2, 6]: 59% and 58%
- Population Mitotic Cells (%) [2, 6]: 40% and 41%
- Population Normal (%) [2, 6]: 91% and 92%
- Total Cell Count [2, 6]: 921 and 854
- Population Apoptotic (%) [2, 7]: 91% and 78%
- Population Mitotic Cells (%) [2, 7]: 8%
- Population Normal (%) [2, 7]: 85% and 83%
- Total Cell Count [2, 7]: 392 and 412
- Population Apoptotic (%) [2, 8]: 23% and 44%
- Population Mitotic Cells (%) [2, 8]: 76% and 55%
- Population Normal (%) [2, 8]: 90% and 89%
- Total Cell Count [2, 8]: 2126 and 1643
- Population Apoptotic (%) [2, 9]: 90% and 83%
- Population Mitotic Cells (%) [2, 9]: 10% and 16%
- Population Normal (%) [2, 9]: 80% and 81%
- Total Cell Count [2, 9]: 434 and 464
- Population Apoptotic (%) [3, 4]: 71% and 68%
- Population Hoechst High Intensity Objects (%) [3, 4]: 0%
- Population Normal (%) [3, 4]: 100%
- Population Apoptotic (%) [3, 5]: 51% and 52%
- Population Healthy Nuclei (%) [3, 5]: 28%
- Population Hoechst High Intensity Objects (%) [3, 5]: 0%
- Population Normal (%) [3, 5]: 99% and 100%
- Population Apoptotic (%) [3, 6]: 60% and 78%
- Population Hoechst High Intensity Objects (%) [3, 6]: 0%
- Population Normal (%) [3, 6]: 100%
- Population Apoptotic (%) [3, 7]: 88% and 86%
- Population Hoechst High Intensity Objects (%) [3, 7]: 0%
- Population Normal (%) [3, 7]: 100% and 99%
- Population Apoptotic (%) [3, 8]: 60% and 89%
- Population Healthy Nuclei (%) [3, 8]: 85%
- Population Hoechst High Intensity Objects (%) [3, 8]: 1% and 0%
- Population Normal (%) [3, 8]: 98% and 100%
- Population Apoptotic (%) [3, 9]: 98% and 90%
- Population Healthy Nuclei (%) [3, 9]: 14% and 6%
- Population Hoechst High Intensity Objects (%) [3, 9]: 1% and 3%
- Population Normal (%) [3, 9]: 98% and 96%
